Measured values taken from ChEMBL document CHEMBL4130408, “Photoactivation provides a mechanistic explanation for pan-assay interference behaviour of 2-aminopyrroles in lipoxygenase inhibition” (Eur J Med Chem, 2017).
The source made the active and inactive calls. The calls are words filed in the database; no cut-off is given here.

How the values were obtained:
HCC-1.2 [1] = test: Cytotoxicity against human HCC1.2 cells assessed as growth inhibition after 48 hrs by neutral red assay; assay type: functional; details: for CC50: HCC-1.2, 48 h, read-out: LD50 (the source's name)
How it was run: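 HCC-1.2 hepatocarcinoma cells grown in RPMI1640 with 10% heat-inactivated FCS at 37 °C, 5% CO2. 2 × 10^5 cells/well seeded and grown 48 h. Viable cells quantified by neutral red (50 μg/mL) uptake from serum-free medium over 2 h. Dye dissolved in 1% acetic acid/70% ethanol, read as absorbance 560 minus 620 nm. Triplicate wells; three to five independent experiments; LD50 reported.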

[2] = target: T1, Polyunsaturated fatty acid lipoxygenase ALOX15 (Homo sapiens, UniProt P16050); test: Inhibition of recombinant human 15-LOX-1 expressed in Escherichia coli BL21(DE3) using linoleic acid as substrate preincubated for 10 mins followed by substrate addition
T1 sequence (P16050 whole entry): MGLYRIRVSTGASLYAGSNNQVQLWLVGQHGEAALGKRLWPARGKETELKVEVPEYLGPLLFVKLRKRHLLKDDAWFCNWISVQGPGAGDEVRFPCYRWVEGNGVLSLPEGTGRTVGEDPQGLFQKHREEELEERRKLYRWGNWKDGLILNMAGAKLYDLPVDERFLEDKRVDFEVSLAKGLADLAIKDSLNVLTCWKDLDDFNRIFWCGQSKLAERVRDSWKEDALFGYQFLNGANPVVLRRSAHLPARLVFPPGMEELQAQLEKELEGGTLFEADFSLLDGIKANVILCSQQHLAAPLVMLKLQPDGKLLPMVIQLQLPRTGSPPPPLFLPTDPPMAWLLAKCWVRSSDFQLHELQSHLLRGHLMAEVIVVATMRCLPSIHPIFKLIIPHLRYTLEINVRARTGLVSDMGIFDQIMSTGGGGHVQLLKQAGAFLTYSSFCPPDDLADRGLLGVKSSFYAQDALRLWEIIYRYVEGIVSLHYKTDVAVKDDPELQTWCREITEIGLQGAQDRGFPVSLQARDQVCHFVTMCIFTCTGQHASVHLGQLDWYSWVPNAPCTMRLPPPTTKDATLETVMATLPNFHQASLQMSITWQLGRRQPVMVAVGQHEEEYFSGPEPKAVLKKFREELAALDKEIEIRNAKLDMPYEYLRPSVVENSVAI

[3] = target: T2, Polyunsaturated fatty acid lipoxygenase ALOX15 (Homo sapiens) (UniProt P16050); test: Inhibition of recombinant human 15-LOX-1 expressed in Escherichia coli BL21(DE3) assessed as residual activity at 50 uM using linoleic acid as substrate preincubated for 10 mins followed by substrate addition
T2 sequence (whole entry): T1 sequence (P16050 whole entry)
How it was run: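 h-15-LOX-1 (1:100 enzyme stock, 1:400 final) preincubated 10 min at room temperature with inhibitor in 25 mM HEPES pH 7.4, then linoleic acid added to 25 µM final (inhibitor 50 µM final). 13(S)-HpODE formation read as A234 over time, rate taken from linear part within first 16 min; no-inhibitor = 100%, no-enzyme = 0%. Triplicate.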

HCC-1.2 [4] = test: Photocytotoxicity against human HCC1.2 cells assessed as decrease in cell viability at 0.4 to 10 uM preincubated with day light for 10 mins measured after 48 hrs by neutral red assay; assay type: functional, cell-based
HCC-1.2 [5] = test: Photocytotoxicity against human HCC1.2 cells assessed as decrease in cell viability preincubated with UV light at 365 nm for 10 mins measured after 48 hrs by neutral red assay; assay type: functional, cell-based
HCC-1.2 [6] = test: Photocytotoxicity against human HCC1.2 cells assessed as decrease in cell viability preincubated with day light for 10 mins measured after 48 hrs by neutral red assay; assay type: functional, cell-based

| SMILES | IC50 [2] [µM] | Activity [3] [%] | also measured |
| --- | --- | --- | --- |
| Nc1[nH]c(C(=O)c2ccccc2)c(-c2ccc(O)cc2O)c1C(=O)c1cccc(Cl)c1 | 8.3 | – | Activity (HCC-1.2 [1]): Dose-dependent effect; CC50 (HCC-1.2 [1]): 2.75 µM |
| Nc1[nH]c(C(=O)c2ccccc2)c(-c2c(F)cccc2F)c1C(=O)c1ccc(Cl)c(Cl)c1 | > 100 | 100 | – |
| CCOC(=O)c1ccc(N)[nH]1 | > 100 | – | – |
| NC(=O)c1c(N)[nH]c(C(=O)c2ccccc2)c1-c1ccc(Cl)cc1Cl | > 100 | 109 | – |
| Nc1[nH]c(C(=O)c2ccccc2)c(-c2cccnc2)c1C(=O)c1cccc(Cl)c1 | > 100 | – | – |
| CCOC(=O)c1ccc[nH]1 | > 100 | – | – |
| Nc1[nH]c(C(=O)c2ccccc2)c(-c2ccc3c(c2)OCO3)c1C(=O)c1cccc(Cl)c1 | > 100 | – | – |
| Nc1[nH]c(C(=O)c2ccccc2)c(-c2ccc(Cl)cc2Cl)c1C(=O)c1cccc(F)c1 | > 100 | – | – |
| Cc1cccc(C(=O)c2c(N)[nH]c(C(=O)c3ccccc3)c2-c2ccc(Cl)cc2Cl)c1 | > 100 | – | Activity (HCC-1.2 [1]): Dose-dependent effect; CC50 (HCC-1.2 [1]): 1.04 µM; Activity (HCC-1.2 [4]): Active |
| Nc1[nH]c(C(=O)c2ccccc2)c(-c2ccc(Cl)cc2Cl)c1C(=O)c1cccc(Br)c1 | 6.3 | – | Activity (HCC-1.2 [1]): Dose-dependent effect; CC50 (HCC-1.2 [1]): 1.64 µM |
| Nc1[nH]c(C(=O)c2ccccc2)c(-c2ccc(Cl)cc2Cl)c1C(=O)c1ccc(Cl)cc1 | > 100 | – | Activity (HCC-1.2 [1]): Dose-dependent effect; CC50 (HCC-1.2 [1]): 1.05 µM |
| Nc1[nH]c(C(=O)c2ccccc2)c(-c2ccc(Cl)cc2Cl)c1C(=O)c1cccs1 | > 100 | – | – |
| Nc1[nH]c(C(=O)c2ccccc2)c(-c2ccc(F)cc2F)c1C(=O)c1cccc(Cl)c1 | – | – | Activity (HCC-1.2 [5]): inactive; Activity (HCC-1.2 [6]): inactive; Activity (HCC-1.2 [1]): Dose-dependent effect; CC50 (HCC-1.2 [1]): 0.99 µM |
| Nc1[nH]c(C(=O)c2ccc(Br)cc2)c(-c2ccc(Cl)cc2Cl)c1C(=O)NCCc1c[nH]c2ccccc12 | – | 69.3 | – |
| Nc1[nH]c(C(=O)c2ccccc2)c(-c2ccc(Br)cc2)c1C(=O)NC1CC1 | – | 94.3 | – |
| CC(C)(C)C(=O)c1c(N)[nH]c(C(=O)c2ccccc2)c1-c1ccccc1Br | – | 82.9 | – |
| Nc1[nH]c(C(=O)c2ccccc2)c(-c2ccc3ccccc3c2)c1C(=O)c1ccc(Cl)c(Cl)c1 | – | – | Activity (HCC-1.2 [1]): Dose-dependent effect; CC50 (HCC-1.2 [1]): 2.64 µM |
| COc1ccc(C(=O)c2[nH]c(N)c(C(=O)NCCc3ccc(Cl)cc3Cl)c2-c2ccccc2Br)cc1 | – | 86.4 | – |

| SMILES | IC50 [2] [µM] | Activity [3] [%] | also measured |
| --- | --- | --- | --- |
| Nc1[nH]c(C(=O)c2ccccc2)c(-c2ccccc2C(F)(F)F)c1C(=O)NC1CCCCC1 | – | 101 | – |
| COc1ccc(C(=O)c2[nH]c(N)c(C(N)=O)c2-c2ccc(OC)c(OC)c2)cc1 | – | 58 | – |
| Nc1[nH]c(C(=O)c2ccccc2)c(-c2ccccn2)c1C(=O)NCCCCl | – | 92.1 | – |
| COc1cc(-c2c(C(=O)c3ccccc3)[nH]c(N)c2C(N)=O)ccc1O | – | 98.8 | – |
| Nc1[nH]c(C(=O)c2ccc(Br)cc2)c(-c2ccc(Br)cc2)c1C(=O)N1CCOCC1 | – | 87 | – |
| COc1ccc(C(=O)c2[nH]c(N)c(C(=O)NCCc3c[nH]c4ccccc34)c2-c2ccc(Br)cc2)cc1 | – | 40.1 | – |
| Cc1ccc([C@@H](C)NC(=O)c2c(N)[nH]c(C(=O)c3ccccc3)c2-c2ccccc2C(F)(F)F)cc1 | – | 96.4 | – |
| Nc1[nH]c(C(=O)c2ccc(Br)cc2)c(-c2ccc(Cl)c(Cl)c2)c1C(=O)NCCc1c[nH]c2ccccc12 | – | 50 | – |
| NC(=O)c1c(N)[nH]c(C(=O)c2ccccc2)c1-c1ccncc1 | – | 98.9 | – |
| COc1ccc(C(=O)c2[nH]c(N)c(C(=O)c3ccccc3)c2-c2ccc(OC)c(OC)c2)cc1 | – | 95.7 | – |
| CCCCCCCCCCCCCCNC(=O)c1c(N)[nH]c(C(=O)c2ccc(Br)cc2)c1-c1ccc(Br)cc1 | – | 99.2 | – |
| Nc1[nH]c(C(=O)c2ccccc2)c(-c2ccc(Br)cc2)c1C(=O)N1CCN(CCO)CC1 | – | 100 | – |
| Cc1[nH]c2ccccc2c1C(=O)c1c(N)[nH]c(C(=O)c2ccc(Br)cc2)c1-c1ccc(Br)cc1 | – | 29.7 | – |
| Nc1[nH]c2cc(Cl)ccc2c1C(=O)NCCc1ccc(Cl)cc1 | – | 80.2 | – |
| Nc1[nH]c(C(=O)c2ccccc2)c(-c2ccccc2C(F)(F)F)c1C(=O)NCCc1cccs1 | – | 91.5 | – |
| Nc1[nH]c(C(=O)c2ccc(Br)cc2)c(-c2ccc(Br)cc2)c1C(=O)NCc1ccc(-c2ccccc2)cc1 | – | 91.2 | – |
| COc1ccc2cccc(-c3c(C(=O)c4ccc(Br)cc4)[nH]c(N)c3C(=O)NCc3ccc(F)c(F)c3)c2c1 | – | 86.3 | – |
| Nc1[nH]c2cc(Cl)ccc2c1C(=O)N1CCOCC1 | – | 107 | – |

Now from value to compound, other results behind:

| IC50 [2] [µM] | Activity [3] [%] | SMILES | also measured |
| --- | --- | --- | --- |
| > 100 | – | Nc1[nH]c(C(=O)c2ccccc2)c(-c2cccc(Cl)c2)c1C(=O)c1cccc(Cl)c1 | – |
| > 100 | – | Nc1[nH]c(C(=O)c2ccccc2)c(-c2ccc(-c3ccccc3)cc2)c1C(=O)c1cccc(Cl)c1 | – |
| > 100 | 73.1 | Nc1[nH]c(C(=O)c2ccccc2)c(-c2ccc(Cl)cc2Cl)c1C(=O)c1ccccc1 | – |
| > 100 | – | Nc1[nH]c(C(=O)c2ccccc2)c(-c2ccccc2Cl)c1C(=O)c1cccc(Cl)c1 | – |
| > 100 | – | Nc1[nH]c(C(=O)c2ccccc2)c(-c2cccc3ccccc23)c1C(=O)c1ccc(Cl)c(Cl)c1 | – |
| > 100 | – | Nc1[nH]c(C(=O)c2ccccc2)c(-c2ccncc2)c1C(=O)c1cccc(Cl)c1 | – |
| > 100 | – | Nc1[nH]c(C(=O)c2ccccc2)c(-c2ccc(Cl)cc2)c1C(=O)c1cccc(Cl)c1 | – |
| – | 69.2 | NC(=O)c1c(N)[nH]c(C(=O)c2ccccc2)c1-c1cccc2ccccc12 | – |
| – | 52.6 | Nc1[nH]c(C(=O)c2ccccc2)c(-c2cccc(C(F)(F)F)c2)c1C(=O)NCCc1c[nH]c2ccccc12 | – |
| – | 97.9 to 105 | COc1ccc(-c2c(C(=O)c3ccccc3)[nH]c(N)c2C(=O)c2ccccc2)cc1OC | – |
| – | 114 | Nc1[nH]c(C(=O)c2ccccc2)c(-c2cccc(C(F)(F)F)c2)c1C(=O)c1c[nH]c2ccccc12 | – |
| – | 75.1 | Nc1[nH]c(C(=O)c2ccccc2)c(-c2ccc(F)cc2)c1C(=O)Cc1ccccc1 | – |
| – | 122 | Nc1[nH]c(C(=O)c2ccccc2)c(-c2ccc3ccccc3c2)c1C(=O)NCc1ccc(-c2ccccc2)cc1 | – |
| – | 104 | Nc1[nH]c(C(=O)c2ccccc2)c(-c2ccccn2)c1C(=O)c1c[nH]c2ccccc12 | – |
| – | 99.3 | NC(=O)c1c(N)[nH]c(C(=O)c2ccccc2)c1-c1ccc(Br)cc1 | – |
| – | 92.7 | Nc1[nH]c(C(=O)c2ccccc2)c(-c2c(F)cccc2Cl)c1C(=O)NCCc1c[nH]c2ccccc12 | – |
| – | 79.7 | Cc1[nH]c2ccccc2c1C(=O)c1c(N)[nH]c(C(=O)c2ccccc2)c1-c1ccc(Cl)cc1 | – |
| – | 43.5 | Nc1[nH]c(C(=O)c2ccccc2)c(-c2ccc(C(F)(F)F)cc2)c1C(=O)NCCc1c[nH]c2ccccc12 | – |
| – | 73.9 | Nc1[nH]c(C(=O)c2ccccc2)c(-c2ccc(Cl)cc2)c1C(=O)c1c[nH]c2ccccc12 | – |
| – | 91.4 | CC(C)(C)C(=O)c1c(N)[nH]c(C(=O)c2ccccc2)c1-c1ccc(F)cc1 | – |
| – | 53.3 | Nc1[nH]c(C(=O)c2ccccc2)c(-c2ccc(O)cc2)c1C(=O)NCCc1c[nH]c2ccccc12 | – |
| – | 68.9 | Nc1[nH]c(C(=O)c2ccc(Br)cc2)c(-c2ccc(F)cc2)c1C(=O)NCCc1c[nH]c2ccccc12 | – |
| – | 85 | Nc1[nH]c(C(=O)c2ccccc2)c(-c2ccccc2C(F)(F)F)c1C(=O)NCc1cccc2ccccc12 | – |
| – | 98.2 | Nc1[nH]c(C(=O)c2ccccc2)c(-c2ccccc2Cl)c1C(=O)NCCc1c[nH]c2ccccc12 | – |
| – | 103 | CN(C)c1ccc(-c2c(C(=O)c3ccccc3)[nH]c(N)c2C(N)=O)cc1 | – |
